{"source": "ChEMBL document CHEMBL4689842", "about": "“EUbOPEN Chemogenomics Library wave 1” (2021)", "type_in_all_cases": "toxicity, cell-based", "key": {"HEK-293T": {"tested_on": "HEK-293T", "test": "Multiplex assay against HEK293T;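 as to Population Tubulin-Different-Phenotype (%): share of the cells with healthy nuclei that show this phenotype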", "conditions": "human, 24 h, 1 µM, compound concentration 1 uM", "outline": "(§1)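 At seeding, live cells were stained with Hoechst33342, BioTracker Green Microtubule Cytoskeleton Dye, MitoTracker Red and Annexin V Alexa Fluor 680. After compound addition they were imaged on a CQ1 microscope at 37°C and 5% CO2, and CellPathfinder machine-learning gating sorted them into Hoechst high-intensity objects or normal cells, with normal cells further split into healthy, pyknosed or fragmented nuclei and pyknosed cells into mitotic or apoptotic. Tubulin, mitochondrial-mass and membrane-permeability phenotypes are given as per cents of cells with healthy nuclei.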"}, "U2OS [1]": {"tested_on": "U2OS", "test": "Multiplex assay against U2OS", "conditions": "human, 1 µM, compound concentration 1 uM", "outline": "as §1"}, "Fibroblast": {"tested_on": "Fibroblast", "test": "Incucyte cell viability with human fibroblast", "conditions": "10 µM, compound concentration 10 uM"}, "U2OS [2]": {"tested_on": "U2OS", "test": "Incucyte cell viability with U2OS", "conditions": "human, 10 µM, compound concentration 10 uM"}, "[3]": {"conditions": "12 h, replicate number 1, timepoint 12 hours"}, "[4]": {"conditions": "12 h, replicate number 2, timepoint 12 hours"}, "[5]": {"conditions": "18 h, replicate number 1, timepoint 18 hours"}, "[6]": {"conditions": "24 h, replicate number 1, timepoint 24 hours"}}, "note": "“And” between values parts separate entries of the source, which are not always exact repeats. Equal values may be shown once. For Growth Rate in this document: filed as whole numbers so only -1 and 0 and 1 occur.", "data": [{"smiles": "CC[C@@H]1C(=O)N(C)c2cnc(Nc3ccc(C(=O)N[C@H]4CC[C@H](N5CCN(CC6CC6)CC5)CC4)cc3OC)nc2N1C(C)C", "note": "[VOLASERTIB]", "values": [{"measurement": "Population Normal (%)", "setting": "HEK-293T; replicate 1", "result": "78% and 90%"}, {"measurement": "Population Pyknosed Nuclei (%)", "setting": "HEK-293T; replicate 1", "result": "36% and 34%"}, {"measurement": "Population Tubulin-Different-Phenotype (%)", "setting": "HEK-293T; replicate 1", "result": "77% and 76%"}, {"measurement": "Total Cell Count", "setting": "HEK-293T; replicate 1", "result": "579 and 547"}, {"measurement": "Population Apoptotic (%)", "setting": "HEK-293T; replicate 2", "result": "6% and 12%"}, {"measurement": "Population Fragmented Nuclei (%)", "setting": "HEK-293T; replicate 2", "result": "3% and 7%"}, {"measurement": "Population Healthy Nuclei (%)", "setting": "HEK-293T; replicate 2", "result": "47% and 61%"}, {"measurement": "Population Hoechst High Intensity Objects (%)", "setting": "HEK-293T; replicate 2", "result": "3% and 6%"}, {"measurement": "Population Membrane Permeable-Phenotype (%)", "setting": "HEK-293T; replicate 2", "result": "7% and 10%"}, {"measurement": "Population Mitochondria Different-Phenotype (%)", "setting": "HEK-293T; replicate 2", "result": "28% and 53%"}, {"measurement": "Population Mitotic Cells (%)", "setting": "HEK-293T; replicate 2", "result": "93% and 87%"}, {"measurement": "Population Normal (%)", "setting": "HEK-293T; replicate 2", "result": "96% and 93%"}, {"measurement": "Population Pyknosed Nuclei (%)", "setting": "HEK-293T; replicate 2", "result": "48% and 30%"}, {"measurement": "Population Tubulin-Different-Phenotype (%)", "setting": "HEK-293T; replicate 2", "result": "91% and 83%"}, {"measurement": "Total Cell Count", "setting": "HEK-293T; replicate 2", "result": "956 and 1101"}, {"measurement": "Population Apoptotic (%)", "setting": "U2OS [1]; 12 h, replicate 1", "result": "60% and 78%"}, {"measurement": "Population Fragmented Nuclei (%)", "setting": "U2OS [1]; 12 h, replicate 1", "result": "8% and 12%"}, {"measurement": "Population Healthy Nuclei (%)", "setting": "U2OS [1]; 12 h, replicate 1", "result": "81% and 61%"}, {"measurement": "Population Hoechst High Intensity Objects (%)", "setting": "U2OS [1]; 12 h, replicate 1", "result": "4% and 3%"}, {"measurement": "Population Membrane Permeable-Phenotype (%)", "setting": "U2OS [1]; 12 h, replicate 1", "result": "46% and 31%"}, {"measurement": "Population Mitochondria Different-Phenotype (%)", "setting": "U2OS [1]; 12 h, replicate 1", "result": "32% and 71%"}, {"measurement": "Population Mitotic Cells (%)", "setting": "U2OS [1]; 12 h, replicate 1", "result": "40% and 21%"}, {"measurement": "Population Normal (%)", "setting": "U2OS [1]; 12 h, replicate 1", "result": "95% and 96%"}, {"measurement": "Population Pyknosed Nuclei (%)", "setting": "U2OS [1]; 12 h, replicate 1", "result": "10% and 25%"}, {"measurement": "Population Tubulin-Different-Phenotype (%)", "setting": "U2OS [1]; 12 h, replicate 1", "result": "88% and 100%"}, {"measurement": "Total Cell Count", "setting": "U2OS [1]; 12 h, replicate 1", "result": "145 and 156"}, {"measurement": "Population Apoptotic (%)", "setting": "U2OS [1]; 12 h, replicate 2", "result": "75% and 76%"}, {"measurement": "Population Fragmented Nuclei (%)", "setting": "U2OS [1]; 12 h, replicate 2", "result": "11% and 18%"}, {"measurement": "Population Healthy Nuclei (%)", "setting": "U2OS [1]; 12 h, replicate 2", "result": "82% and 57%"}, {"measurement": "Population Hoechst High Intensity Objects (%)", "setting": "U2OS [1]; 12 h, replicate 2", "result": "21% and 7%"}, {"measurement": "Population Membrane Permeable-Phenotype (%)", "setting": "U2OS [1]; 12 h, replicate 2", "result": "30% and 61%"}, {"measurement": "Population Mitochondria Different-Phenotype (%)", "setting": "U2OS [1]; 12 h, replicate 2", "result": "46% and 96%"}, {"measurement": "Population Mitotic Cells (%)", "setting": "U2OS [1]; 12 h, replicate 2", "result": "25% and 24%"}, {"measurement": "Population Normal (%)", "setting": "U2OS [1]; 12 h, replicate 2", "result": "78% and 92%"}, {"measurement": "Population Tubulin-Different-Phenotype (%)", "setting": "U2OS [1]; 12 h, replicate 2", "result": 94, "unit": "%"}, {"measurement": "Total Cell Count", "setting": "U2OS [1]; 12 h, replicate 2", "result": "110 and 80"}, {"measurement": "Population Apoptotic (%)", "setting": "U2OS [1]; 24 h, replicate 1", "result": "66% and 77%"}, {"measurement": "Population Fragmented Nuclei (%)", "setting": "U2OS [1]; 24 h, replicate 1", "result": 10, "unit": "%"}, {"measurement": "Population Healthy Nuclei (%)", "setting": "U2OS [1]; 24 h, replicate 1", "result": "76% and 58%"}, {"measurement": "Population Hoechst High Intensity Objects (%)", "setting": "U2OS [1]; 24 h, replicate 1", "result": 5, "unit": "%"}, {"measurement": "Population Membrane Permeable-Phenotype (%)", "setting": "U2OS [1]; 24 h, replicate 1", "result": "28% and 82%"}, {"measurement": "Population Mitochondria Different-Phenotype (%)", "setting": "U2OS [1]; 24 h, replicate 1", "result": "38% and 96%"}, {"measurement": "Population Mitotic Cells (%)", "setting": "U2OS [1]; 24 h, replicate 1", "result": "33% and 22%"}, {"measurement": "Population Normal (%)", "setting": "U2OS [1]; 24 h, replicate 1", "result": 94, "unit": "%"}, {"measurement": "Population Pyknosed Nuclei (%)", "setting": "U2OS [1]; 24 h, replicate 1", "result": "14% and 23%"}, {"measurement": "Population Tubulin-Different-Phenotype (%)", "setting": "U2OS [1]; 24 h, replicate 1", "result": 78, "unit": "%"}, {"measurement": "Total Cell Count", "setting": "U2OS [1]; 24 h, replicate 1", "result": "159 and 158"}, {"measurement": "Population Apoptotic (%)", "setting": "U2OS [1]; 24 h, replicate 2", "result": "65% and 61%"}, {"measurement": "Population Fragmented Nuclei (%)", "setting": "U2OS [1]; 24 h, replicate 2", "result": "18% and 15%"}, {"measurement": "Population Healthy Nuclei (%)", "setting": "U2OS [1]; 24 h, replicate 2", "result": "48% and 67%"}, {"measurement": "Population Hoechst High Intensity Objects (%)", "setting": "U2OS [1]; 24 h, replicate 2", "result": "10% and 12%"}, {"measurement": "Population Membrane Permeable-Phenotype (%)", "setting": "U2OS [1]; 24 h, replicate 2", "result": 86, "unit": "%"}, {"measurement": "Population Mitochondria Different-Phenotype (%)", "setting": "U2OS [1]; 24 h, replicate 2", "result": "100% and 57%"}, {"measurement": "Population Mitotic Cells (%)", "setting": "U2OS [1]; 24 h, replicate 2", "result": "34% and 38%"}, {"measurement": "Population Normal (%)", "setting": "U2OS [1]; 24 h, replicate 2", "result": "89% and 87%"}, {"measurement": "Population Pyknosed Nuclei (%)", "setting": "U2OS [1]; 24 h, replicate 2", "result": "32% and 17%"}, {"measurement": "Population Tubulin-Different-Phenotype (%)", "setting": "U2OS [1]; 24 h, replicate 2", "result": "100% and 71%"}, {"measurement": "Total Cell Count", "setting": "U2OS [1]; 24 h, replicate 2", "result": "83 and 123"}, {"measurement": "Growth Rate", "setting": "Fibroblast; 0 h, replicate number 1, timepoint 0 hours", "result": 0}, {"measurement": "Growth Rate", "setting": "Fibroblast; [3]", "result": 0}, {"measurement": "Growth Rate", "setting": "Fibroblast; [4]", "result": 1}, {"measurement": "Growth Rate", "setting": "Fibroblast; [5]", "result": 0}, {"measurement": "Growth Rate", "setting": "Fibroblast; [6]", "result": 0}, {"measurement": "Growth Rate", "setting": "U2OS [2]; 0 h, replicate number 2, timepoint 0 hours", "result": 0}, {"measurement": "Growth Rate", "setting": "U2OS [2]; 6 h, replicate number 1, timepoint 6 hours", "result": 1}, {"measurement": "Growth Rate", "setting": "U2OS [2]; [3]", "result": 0}, {"measurement": "Growth Rate", "setting": "U2OS [2]; [4]", "result": 1}, {"measurement": "Growth Rate", "setting": "U2OS [2]; [5]", "result": 0}, {"measurement": "Growth Rate", "setting": "U2OS [2]; [6]", "result": 0}]}]}
